This is an account of results in ChEMBL document CHEMBL2040828 (J Med Chem, 2012).

Series [1] can be described thus: Irreversible inhibition of hepatitis C virus NS5B polymerase. Set-up: species or system Hepacivirus hominis.
The test system of the next series is Hepatitis C virus. In words: Antiviral activity against HCV by cell based replicon assay. In kind it is functional, organism-based, Hepacivirus hominis. Background: Replicon systems follow genome replication, usually without infectious particles.
Series [2] in a line: AUC in rat at 10 mg/kg, po. In kind it is ADME, organism-based. As to conditions: plasma. Set-up: dose 10 mg/kg, route oral. The method, boiled down: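 Single-dose pharmacokinetics: rats were dosed at 10 mg/kg, and monkeys and dogs at 3 mg/kg. Oral AUC, clearance, half-life and bioavailability were determined. All doses were given in 0.4% MC vehicle.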

In series [1], `O=C(NS(=O)(=O)C1CC1)c1c(-c2ccc[nH]c2=O)c2cc(F)ccc2n1Cc1cc([N+](=O)[O-])ccc1F` returned an IC50 of 5 nM. This compound showed an EC50 in the series on Hepatitis C virus of 6 nM.

As for `Cc1cc2c(-c3ccc[nH]c3=O)c(C(=O)NS(=O)(=O)C3CC3)n(Cc3cc([N+](=O)[O-])ccc3F)c2cc1F`, the IC50 in series [1] was determined as 7 nM. The compound further yielded an EC50 in the series with Hepatitis C virus of 4 nM. In series [2], the AUC worked out at 0.35 µM·h.

The compound `Cc1ccc2c(c1)c(-c1ccc[nH]c1=O)c(C(=O)NS(=O)(=O)C1CC1)n2Cc1cc(S(C)(=O)=O)cc(C#N)c1F` had a concentration for half-maximal inhibition (IC50) in series [1] of 3 nM. Further, the EC50 in the series on Hepatitis C virus was determined as 5 nM.

With `Cc1ccc2c(c1)c(-c1ccc[nH]c1=O)c(C(=O)NS(=O)(=O)C(C)C)n2Cc1cc([N+](=O)[O-])ccc1F`, 4 nM corresponded to half-maximal inhibition in series [1] (IC50). For the same compound, the half-maximal effective concentration (EC50) in the series on Hepatitis C virus amounted to 3 nM.

`O=C(NS(=O)(=O)C1CC1)c1c(-c2ccc[nH]c2=O)c2cc(C(F)(F)F)ccc2n1Cc1cc([N+](=O)[O-])ccc1F`: the IC50 in series [1] came out at 4 nM. Besides, the midpoint of the response with Hepatitis C virus, the EC50, lay at 2 nM.

In turn, `CCc1ccc2c(c1)c(-c1ccc[nH]c1=O)c(C(=O)NS(=O)(=O)C1CC1)n2Cc1cc(S(N)(=O)=O)c(Cl)cc1Cl` displayed a half-inhibitory concentration (IC50) in series [1] of 6 nM. The compound also gave a concentration giving a half-maximal response (EC50) in the series on Hepatitis C virus of 1400 nM.

`O=C(NS(=O)(=O)C1CC1)c1c(-c2ccc[nH]c2=O)c2ccccc2n1Cc1cc([N+](=O)[O-])ccc1F` returned a concentration for half-maximal inhibition (IC50) in series [1] of 4 nM. In the series with Hepatitis C virus, this compound registered an EC50 of 6 nM.

The compound `O=C(NS(=O)(=O)C1CC1)c1c(-c2ccc[nH]c2=O)c2cc(Cl)ccc2n1Cc1cc([N+](=O)[O-])ccc1F` came in with an IC50 in series [1] of 6 nM. In the series with Hepatitis C virus, this compound came in with an EC50 of 5 nM. The compound further yielded an AUC in series [2] of 0.3 µM·h.

In series [1], `CCc1ccc2c(c1)c(-c1ccc[nH]c1=O)c(C(=O)NS(=O)(=O)C1CC1)n2Cc1cc(S(C)(=O)=O)c(C#N)cc1F` registered an IC50 of 3 nM. Besides, a half-maximal effect in the series on Hepatitis C virus (EC50) was put at 3 nM.

`Cc1ccc2c(c1)c(-c1ccc[nH]c1=O)c(C(=O)NS(=O)(=O)C1CC1)n2Cc1cc([N+](=O)[O-])ccc1F` yielded an IC50 in series [1] of 6 nM. This compound showed an EC50 in the series with Hepatitis C virus of 1 nM. The AUC in series [2] came out at 0.01 µM·h.

In turn, `CCc1ccc2c(c1)c(-c1ccc[nH]c1=O)c(C(=O)NS(=O)(=O)C1CC1)n2Cc1cc(S(C)(=O)=O)c(Cl)cc1F` had an IC50 in series [1] of 2 nM. Further, in the series on Hepatitis C virus, the response was half-maximal at 60 nM (EC50).

On to `Cc1ccc2c(c1)c(-c1ccc[nH]c1=O)c(C(=O)NS(=O)(=O)C1CC1)n2Cc1cc([N+](=O)[O-])ccc1Cl`, for which inhibition in series [1] was half-maximal at 7 nM (IC50). In addition, in the series on Hepatitis C virus, the EC50 is 16 nM.

In series [1], `Cc1ccc2c(c1)c(-c1ccc[nH]c1=O)c(C(=O)NS(=O)(=O)C1CC1)n2Cc1cc(C(N)=O)ccc1F` showed an IC50 of 4 nM. For the same compound, the EC50 with Hepatitis C virus came out at 140 nM.

The compound `Cc1ccc2c(c1)c(-c1ccc[nH]c1=O)c(C(=O)NS(=O)(=O)C1CC1)n2Cc1c(F)c(F)cc(C(N)=O)c1F` returned an IC50 in series [1] of 14 nM. In the series on Hepatitis C virus, it took 3300 nM to reach a half-maximal effect (EC50).

`Nc1cc(Cn2c(C(=O)O)c(-c3ccc[nH]c3=O)c3cc(Cl)ccc32)ccn1`: it took 53 nM to reach half-maximal inhibition in series [1] (IC50).

As to `Cc1ccc2c(c1)c(-c1ccc[nH]c1=O)c(C(=O)NS(=O)(=O)C1CC1)n2Cc1ccnc(N)c1`, in series [1], half-maximal inhibition (IC50) required 6 nM. The same compound returned an EC50 with Hepatitis C virus of 500 nM.

In the case of `Cc1ccc2c(c1)c(-c1ccc[nH]c1=O)c(C(=O)O)n2Cc1cc([N+](=O)[O-])ccc1F`, the IC50 in series [1] amounted to 3 nM. In the series on Hepatitis C virus, this compound returned an EC50 of 1 nM. The compound also showed an AUC in series [2] of 0.14 µM·h.

As a reminder, the IC50 is the point on the concentration scale where inhibition reaches its midpoint. Read a high IC50 as weaker potency. What is called EC50 is the concentration giving half of the maximal effect. Read a low EC50 as an effect from little substance. The term AUC denotes the area under the concentration-time curve, a measure of exposure. The low end stands for less exposure, the high end for more exposure.
